Results from ChEMBL document CHEMBL3351397, “Synthesis and bioactivity of novel amino-pyrazolopyridines” (Eur J Med Chem, 2014).
The source made the active and inactive calls. No cut-off for these calls is given here.

Legend:
[1] = biological target: T1, Nuclear factor NF-kappa-B complex (Homo sapiens) (UniProt Q00653+P19838+Q04206); experiment: Inhibition of TNFalpha-induced NF-kB transactivation in human K562 cells at 40 uM after 8 hrs by luciferase reporter gene assay
K562 [2] = experiment: Induction of apoptosis in human K562 cells assessed as induction of caspase 3/7 activity at 40 uM after 8 hrs by luminescent assay relative to untreated control; type: functional
In short: (§1)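 Cells at 3 × 10⁵/mL were treated with test compounds at 40 µM for 8, 24 or 48 h. Culture was then mixed 1:1 with Caspase-Glo 3/7 reagent and incubated 1 h at room temperature; the reagent lyses cells, caspase cleaves the substrate and luciferase gives luminescence. Results are fold change versus untreated cells.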

Jurkat [3] = experiment: Induction of apoptosis in human Jurkat cells assessed as induction of caspase 3/7 activity at 40 uM after 24 hrs by luminescent assay relative to untreated control; type: functional
In short: as §1

K562 [4] = experiment: Cytotoxicity against human K562 cells at 40 uM assessed as reduction in cell viability after 72 hrs by CellTiter-Glo luminescent assay relative to control; type: functional
In short: (§2)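 K562 cells in RPMI/10% FCS at 37 °C, 5% CO2 were exposed to a single 40 µM concentration for 24 or 72 h. Metabolic activity was normalized to untreated control as % viable cells, mean ± SD of three determinations. Etoposide served as positive control.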

[5] = biological target: T1, Nuclear factor NF-kappa-B complex (Homo sapiens); experiment: Inhibition of TNFalpha-induced NF-kB transactivation in human K562 cells after 8 hrs by luciferase reporter gene assay
PBMC = experiment: Cytotoxicity against human PBMCs after 24 to 72 hrs by CellTiter-Glo luminescent cell viability assay; type: cell-based; conditions: for Activity: human, pbmc
In short: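 PBMCs from healthy donors were isolated by Ficoll centrifugation (400 g, 20 min) of blood diluted 1:1 in RPMI, then washed 2–3 times. Cells rested 24 h at 37 °C, 5% CO2 before dosing. They were then treated as for K562: 40 µM screen and dose-response at 24 and 72 h, % viable versus control, mean ± SD of three determinations.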

K562 [6] = experiment: Cytotoxicity against human K562 cells after 72 hrs by CellTiter-Glo luminescent cell viability assay; type: functional, cell-based; conditions: K562, 72 h
In short: (§3)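 K562 cells were grown in RPMI with 10% FCS and 1% antibiotic-antimycotic at 37 °C, 5% CO2. Cells were exposed to a range of concentrations for 24 and 72 h and metabolic activity was read. Data were normalized to untreated control as % viable cells, mean ± SD of three determinations, with IC50 derived from dose-response curves.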

Jurkat [7] = experiment: Induction of apoptosis in human Jurkat cells assessed as induction of caspase 3/7 activity at 40 uM after 8 hrs by luminescent assay relative to untreated control; type: functional
In short: as §1

U-937 [8] = experiment: Induction of apoptosis in human U937 cells assessed as induction of caspase 3/7 activity at 40 uM after 8 hrs by luminescent assay relative to untreated control; type: functional
In short: as §1

K562 [9] = experiment: Induction of apoptosis in human K562 cells assessed as induction of caspase 3/7 activity at 40 uM after 24 hrs by luminescent assay relative to untreated control; type: functional
In short: as §1

U-937 [10] = experiment: Induction of apoptosis in human U937 cells assessed as induction of caspase 3/7 activity at 40 uM after 8 to 48 hrs by luminescent assay relative to untreated control in presence of 50 uM z-VAD; type: functional, cell-based
In short: (§4)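 Caspase-Glo 3/7 readout at 3 × 10⁵ cells/mL. Cells were pretreated 1 h with the pan-caspase inhibitor Z-VAD(OMe)-FMK, then exposed to compounds at 40 µM for 8, 24 and 48 h. Culture was mixed 1:1 with reagent for 1 h at room temperature; luminescence is expressed as fold change over untreated cells.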

U-937 [11] = experiment: Induction of apoptosis in human U937 cells assessed as induction of caspase 3/7 activity at 40 uM after 24 hrs by luminescent assay relative to untreated control; type: functional
In short: as §1

Jurkat [12] = experiment: Induction of apoptosis in human Jurkat cells assessed as induction of caspase 3/7 activity at 40 uM after 8 to 48 hrs by luminescent assay relative to untreated control in presence of 50 uM z-VAD; type: functional, cell-based
In short: as §4

K562 [13] = experiment: Cytotoxicity against human K562 cells after 24 to 72 hrs by CellTiter-Glo luminescent cell viability assay; type: functional, cell-based
In short: as §3

K562 [14] = experiment: Induction of apoptosis in human K562 cells assessed as induction of caspase 3/7 activity at 40 uM after 8 to 48 hrs by luminescent assay relative to untreated control in presence of 50 uM z-VAD; type: functional, cell-based
In short: as §4

K562 [15] = experiment: Induction of apoptosis in human K562 cells assessed as induction of caspase 3/7 activity at 40 uM after 48 hrs by luminescent assay relative to untreated control; type: functional
In short: as §1

K562 [16] = experiment: Cytotoxicity against human K562 cells assessed as reduction in cell viability at 40 uM after 24 hrs by CellTiter-Glo luminescent assay; type: functional
In short: as §2

[17] = biological target: T1, Nuclear factor NF-kappa-B complex (Homo sapiens); experiment: Inhibition of TNFalpha-induced NF-kB pathway in human K562 cells after 8 hrs by luciferase reporter gene assay; type: cell-based
In short: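 K562 cells were electroporated with an NF-κB-RE firefly luciferase reporter (5 µg) plus phRG-TK Renilla plasmid, then recovered 24 h in RPMI/10% FCS. Cells were resuspended at 1 × 10⁶/mL in RPMI/0.1% FCS, pretreated 2 h, then stimulated with TNFα 20 ng/mL for 6 h (8 h total). Dual-Glo firefly/Renilla ratio read at 22 °C; three independent experiments.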

U-937 [18] = experiment: Induction of apoptosis in human U937 cells assessed as induction of caspase 3/7 activity at 40 uM after 48 hrs by luminescent assay relative to untreated control; type: functional
In short: as §1

Jurkat [19] = experiment: Induction of apoptosis in human Jurkat cells assessed as induction of caspase 3/7 activity at 40 uM after 48 hrs by luminescent assay relative to untreated control; type: functional
In short: as §1

K562 [20] = experiment: Induction of apoptosis in human K562 cells at 40 uM after 72 hrs using Hoechst 33342 by fluorescence microscopy; type: functional, cell-based
In short: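 K562 cells were treated 72 h at 40 µM, then stained with Hoechst 33342 for 15 min at 37 °C. Nuclear morphology, scored as condensed nuclei, was examined by fluorescence microscopy. Etoposide served as positive control.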

K562 [21] = experiment: Cytotoxicity against human K562 cells assessed as reduction in cell viability at 8.2 uM after 24 hrs by CellTiter-Glo luminescent assay; type: functional, cell-based
[22] = biological target: T1, Nuclear factor NF-kappa-B complex (Homo sapiens); experiment: Inhibition of TNFalpha-induced NF-kB pathway in human K562 cells assessed as inhibition of IL-8 release preincubated for 2 hrs before TNFalpha addition measured after 24 hrs by sandwich ELISA; type: cell-based
In short: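 K562 cells were pretreated 2 h with compound, then activated with TNFα 20 ng/mL for 22 h (24 h total). Supernatant IL-8 was quantified by sandwich ELISA: pre-coated anti-IL-8 wells for 2 h at room temperature, peroxidase-conjugated polyclonal anti-IL-8 for 60 min, then H2O2/TMB colorimetric development. Mean ± SD of three determinations.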

T1 sequence (P19838 whole entry, looked up): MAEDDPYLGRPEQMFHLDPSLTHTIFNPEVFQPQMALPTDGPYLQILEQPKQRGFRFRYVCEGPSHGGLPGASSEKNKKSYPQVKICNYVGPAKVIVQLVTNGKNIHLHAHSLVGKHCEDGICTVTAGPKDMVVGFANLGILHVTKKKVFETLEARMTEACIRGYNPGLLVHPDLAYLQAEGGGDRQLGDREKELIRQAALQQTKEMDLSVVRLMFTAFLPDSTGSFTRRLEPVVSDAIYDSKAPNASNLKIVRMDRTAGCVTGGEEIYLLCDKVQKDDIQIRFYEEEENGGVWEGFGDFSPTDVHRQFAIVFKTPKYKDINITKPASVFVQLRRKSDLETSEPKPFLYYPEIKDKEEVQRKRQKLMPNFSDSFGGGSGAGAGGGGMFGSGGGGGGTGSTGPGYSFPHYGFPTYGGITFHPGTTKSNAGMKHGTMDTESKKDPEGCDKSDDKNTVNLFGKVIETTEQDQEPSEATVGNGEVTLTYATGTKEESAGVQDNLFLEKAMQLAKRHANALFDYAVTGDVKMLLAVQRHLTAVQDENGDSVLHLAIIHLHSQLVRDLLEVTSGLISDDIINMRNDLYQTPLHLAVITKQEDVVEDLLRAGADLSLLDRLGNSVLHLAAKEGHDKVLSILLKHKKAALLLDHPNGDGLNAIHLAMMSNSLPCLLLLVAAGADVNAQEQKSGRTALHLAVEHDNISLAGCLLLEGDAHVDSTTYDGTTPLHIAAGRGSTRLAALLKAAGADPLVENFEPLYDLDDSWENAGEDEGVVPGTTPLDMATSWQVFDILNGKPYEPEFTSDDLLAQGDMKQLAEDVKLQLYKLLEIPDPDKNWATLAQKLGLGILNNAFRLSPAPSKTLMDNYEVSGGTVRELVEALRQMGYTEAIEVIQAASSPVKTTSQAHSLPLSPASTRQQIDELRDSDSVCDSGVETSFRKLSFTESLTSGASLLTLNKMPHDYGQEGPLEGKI
T1 sequence (Q00653 whole entry, looked up): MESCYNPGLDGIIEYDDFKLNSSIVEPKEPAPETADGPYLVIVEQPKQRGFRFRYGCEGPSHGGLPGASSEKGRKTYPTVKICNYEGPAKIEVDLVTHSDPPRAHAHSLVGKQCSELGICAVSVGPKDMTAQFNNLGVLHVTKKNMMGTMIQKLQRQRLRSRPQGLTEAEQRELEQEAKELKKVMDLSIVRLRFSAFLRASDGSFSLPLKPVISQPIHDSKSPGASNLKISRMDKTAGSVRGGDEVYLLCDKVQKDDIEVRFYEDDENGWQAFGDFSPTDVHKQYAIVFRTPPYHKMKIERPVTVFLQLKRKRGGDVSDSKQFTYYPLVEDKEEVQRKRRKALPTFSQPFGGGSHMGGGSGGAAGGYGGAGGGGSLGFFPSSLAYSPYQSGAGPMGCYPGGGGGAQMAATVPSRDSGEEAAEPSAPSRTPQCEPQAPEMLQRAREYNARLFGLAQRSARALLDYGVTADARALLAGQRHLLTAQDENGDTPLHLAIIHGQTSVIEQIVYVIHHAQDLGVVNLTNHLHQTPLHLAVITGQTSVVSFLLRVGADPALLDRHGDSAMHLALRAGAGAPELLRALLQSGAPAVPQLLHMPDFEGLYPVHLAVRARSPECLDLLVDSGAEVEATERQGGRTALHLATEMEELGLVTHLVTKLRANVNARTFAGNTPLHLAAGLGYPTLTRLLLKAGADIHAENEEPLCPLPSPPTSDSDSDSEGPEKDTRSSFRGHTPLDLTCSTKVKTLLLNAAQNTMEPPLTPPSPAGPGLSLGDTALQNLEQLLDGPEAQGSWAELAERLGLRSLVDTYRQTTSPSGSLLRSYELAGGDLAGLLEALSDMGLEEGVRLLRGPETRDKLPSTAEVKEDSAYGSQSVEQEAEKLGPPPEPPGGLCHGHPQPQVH
T1 sequence (Q04206 whole entry, looked up): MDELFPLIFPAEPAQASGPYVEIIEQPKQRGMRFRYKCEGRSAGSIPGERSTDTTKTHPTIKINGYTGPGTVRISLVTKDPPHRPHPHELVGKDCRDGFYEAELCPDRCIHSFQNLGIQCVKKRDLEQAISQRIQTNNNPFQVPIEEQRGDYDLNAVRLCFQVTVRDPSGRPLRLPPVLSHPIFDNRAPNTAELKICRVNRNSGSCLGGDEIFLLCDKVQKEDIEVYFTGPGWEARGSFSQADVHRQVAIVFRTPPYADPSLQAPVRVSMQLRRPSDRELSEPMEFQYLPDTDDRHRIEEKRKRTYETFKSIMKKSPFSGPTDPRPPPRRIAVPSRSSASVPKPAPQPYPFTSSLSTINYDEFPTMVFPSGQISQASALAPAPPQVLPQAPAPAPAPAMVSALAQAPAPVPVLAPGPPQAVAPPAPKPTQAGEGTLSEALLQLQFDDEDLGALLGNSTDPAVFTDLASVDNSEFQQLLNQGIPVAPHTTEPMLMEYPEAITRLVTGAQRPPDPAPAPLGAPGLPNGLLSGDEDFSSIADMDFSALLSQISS

| inhibition [1] | inhibition [5] | Compound | Fold change (K562 [2]) | Activity (Jurkat [3]) [%] | Activity (K562 [4]) [%] | Activity (PBMC) | Activity (Jurkat [7]) [%] | Fold change (U-937 [8]) | Activity (K562 [9]) | Activity (U-937 [10]) | Activity (U-937 [11]) [%] | Activity (Jurkat [12]) | IC50 (K562 [13]) [µM] | Activity (K562 [14]) | Activity (K562 [15]) [%] | Activity (U-937 [18]) [%] | Fold change (Jurkat [19]) | Activity (K562 [20]) | also measured |
| --- | --- | --- | --- | --- | --- | --- | --- | --- | --- | --- | --- | --- | --- | --- | --- | --- | --- | --- | --- |
| Active | Dose-dependent effect | Cc1cnc2[nH]nc(N)c2c1-c1ccccc1 | 1.26 | 1.31 | >50 | Non-toxic | 1.27 | 1.73 | 3.62 | inactive | 5.87 | inactive | 35 | inactive | 2.9 | 4.35 | 1.44 | Active | IC50 (K562 [6]): 35 µM; Activity (K562 [16]): <50%; inhibition [17]: Active |
| Active | Dose-dependent effect | CC1Cc2cnc3[nH]nc(N)c3c2-c2ccccc21 (stereo not given) | 1.44 | 5.38 | >50 |  | 8.89 | 16.5 | 2.04 | inactive | 6.27 | inactive | 36.5 | inactive | 1.55 | 1.48 | 2.11 | Active | Activity (K562 [21]): inactive; inhibition [22]: Dose-dependent effect; IC50 (PBMC; Homo sapiens, PBMC): 36.6 µM; Activity (K562 [13]): Dose-dependent effect |
| Active | Dose-dependent effect | Nc1n[nH]c2ncc3c(c12)-c1ccccc1CC3 | 1.37 | 2.73 | >50 | Non-toxic | 2.86 | 11.7 | 2.5 | inactive | 5.84 | inactive | 27.6 | inactive | 2.23 | 1.74 | 2.05 | Active |  |
